# Measured values from different studies.
# Each line is one published result; the experiments were not run side by side.
Compound,target or system,test,system,setting,endpoint,result
COc1cccc(-c2nc(N)nc(N)c2OCCCOc2ccccc2CCC(=O)O)c1,Mycobacterium avium,"microbial growth, resazurin",,,MIC,5.6 µg/mL
C=CC(=O)NC1CCN(c2ncc3ncnc(Nc4ccc(Oc5ccc6c(c5)ncn6C)c(C)c4)c3n2)CC1,HCC1428,cell growth or viability,,,EC50,7.04 µM
O=C(c1ccc(Oc2ccc3c(c2)OCO3)c([N+](=O)[O-])c1)C(Cl)Cl,NCI-H1975,"cell growth or viability, MTT",,2.5 µM,inhibition,97.3%
Nc1nc(N)c(OCCCOc2ccccc2CCC(=O)O)c(-c2ccncc2)n1,Mycobacterium avium,"microbial growth, resazurin",,,MIC,0.6 µg/mL
O/N=c1\cc2n(-c3ccc(Cl)cc3)c3ccccc3nc-2cc1Nc1ccc(Cl)cc1,Mycobacterium avium,microbial growth,,clinical isolate,MIC,> 30 µM
CC(=O)OCCCOc1ccc(C(=O)C(Cl)Cl)cc1[N+](=O)[O-],NCI-H1975,"cell growth or viability, MTT",,2.5 µM,inhibition,78.2%
CC(C)/N=c1\cc2n(-c3ccc(Cl)cc3)c3ccccc3nc-2cc1Nc1ccc(Cl)cc1,Mycobacterium avium,microbial growth,ATCC700898,,MIC,0.06 µM
O=C(c1ccc(Oc2ccc(Br)cc2)c([N+](=O)[O-])c1)C(Cl)Cl,NCI-H1975,"cell growth or viability, MTT",,2.5 µM,inhibition,60.3%
Nc1nc(N)c(OCCCOc2ccccc2CCC(=O)O)c(-c2ccccc2C(F)(F)F)n1,Mycobacterium avium,"microbial growth, resazurin",,,MIC,3.6 µg/mL
O=C(CO/N=c1\cc2n(-c3ccc(Cl)cc3)c3ccccc3nc-2cc1Nc1ccc(Cl)cc1)NCc1ccc(C(F)(F)F)cc1,Mycobacterium avium,microbial growth,,clinical isolate,MIC,> 30 µM
CN(Cc1ccc(C(C)(C)C)cc1)Cc1cccc2ccccc12,Trichophyton rubrum,"microbial growth, disc diffusion",ATCC28188,"0.512 µg/mL, 6 days",inhibition zone,≥ 55 mm
O=C(c1ccc(Oc2ccc3oc(=O)ccc3c2)c([N+](=O)[O-])c1)C(Cl)Cl,NCI-H1975,"cell growth or viability, MTT",,2.5 µM,inhibition,61.6%
O=C(CO/N=c1\cc2n(-c3ccc(Cl)cc3)c3ccccc3nc-2cc1Nc1ccc(Cl)cc1)NCc1ccc2c(c1)CCO2,Mycobacterium avium,microbial growth,ATCC700898,,MIC,1.88 µM
CC(=O)Nc1ccc(Oc2ccc(C(=O)C(Cl)Cl)cc2[N+](=O)[O-])cc1Cl,NCI-H1975,"cell growth or viability, MTT",,2.5 µM,inhibition,96.5%
CCOC(=O)CNC(=O)CO/N=c1\cc2n(-c3ccc(Cl)cc3)c3ccccc3nc-2cc1Nc1ccc(Cl)cc1,Mycobacterium avium,microbial growth,,clinical isolate,MIC,> 30 µM
COc1cccc2c1C(=O)c1c(O)c3c(c(O)c1C2=O)C[C@@](O)(C(=O)CO)C[C@@H]3O[C@H]1C[C@H](N)[C@H](O)[C@H](C)O1,NCI-H1975,"cell growth or viability, MTT",,2.5 µM,inhibition,97.7%
CO/N=c1\cc2n(-c3ccc(Cl)cc3)c3ccccc3nc-2cc1Nc1ccc(Cl)cc1,Mycobacterium avium,microbial growth,ATCC700898,,MIC,0.47 µM
CN(Cc1ccc(C2(C(F)(F)F)CC2)cc1)Cc1cccc2ccccc12,Trichophyton rubrum,"microbial growth, disc diffusion",ATCC28188,"0.064 µg/mL, 6 days",inhibition zone,≥ 55 mm
